“And” between values parts separate entries of the source, which are not always exact repeats. Identical values can stand only once.
Experiments:
Mus musculus [1] = experiment: Activity against TLX-5 lymphoma in mice Percent increase in survival time at 40 mg/kg,; assay type: functional
Mus musculus [2] = experiment: Percent increase in life span was measured in mice intracerebrally implanted leukemia L1210 at 35 mg/kg administered intraperitoneally on day 1 only.; assay type: functional; conditions: L1210, ip, 24 h, route intraperitoneal
In short: (§1)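 Mice implanted intracerebrally with an inoculum of 10⁵ L1210 leukemia cells. Compound given intraperitoneally on day 1 only. Read-outs were median day of death, % increase in life span calculated for animals dying, and 45-day survivors over total mice. Tests were run by an external cancer screening group.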

Mus musculus [3] = experiment: Median day of death was measured in mice intracerebrally implanted leukemia L1210 at 15 mg/kg administered intraperitoneally on day 1.; assay type: functional; conditions: route intraperitoneal; in short: as §1
Mus musculus [4] = experiment: Median day of death was measured in mice intracerebrally implanted leukemia L1210 at 30 mg/kg administered intraperitoneally on day 1.; assay type: functional; conditions: route intraperitoneal; in short: as §1
Mus musculus [5] = experiment: Percent increase in life span was measured in mice intracerebrally implanted leukemia L1210 at 10 mg/kg administered intraperitoneally on day 1 only.; assay type: functional; conditions: L1210, ip, 24 h, route intraperitoneal; in short: as §1
Mus musculus [6] = experiment: Activity against TLX-5 lymphoma in mice Percent increase in survival time at 5 mg/kg,; assay type: functional
Mus musculus [7] = experiment: Activity against TLX-5 lymphoma in mice Percent increase in survival time at 100 mg/kg,; assay type: functional
Mus musculus [8] = experiment: Activity against TLX-5 lymphoma in mice Percent increase in survival time at 10 mg/kg,; assay type: functional
Mus musculus [9] = experiment: Median day of death was measured in mice intracerebrally implanted leukemia L1210 at 10 mg/kg administered intraperitoneally on day 1.; assay type: functional; conditions: route intraperitoneal; in short: as §1
Mus musculus [10] = experiment: Percent increase in life span was measured in mice intracerebrally implanted leukemia L1210 at 15 mg/kg administered intraperitoneally on day 1 only.; assay type: functional; conditions: L1210, ip, 24 h, route intraperitoneal; in short: as §1
Mus musculus [11] = experiment: Percent increase in life span was measured in mice intracerebrally implanted leukemia L1210 at 30 mg/kg administered intraperitoneally on day 1 only.; assay type: functional; conditions: L1210, ip, 24 h, route intraperitoneal; in short: as §1
Mus musculus [12] = experiment: Percent increase in life span was measured in mice intracerebrally implanted leukemia L1210 at 140-30 mg/kg administered intraperitoneally on day 1 only; Toxic; assay type: functional, organism-based; in short: as §1
Mus musculus [13] = experiment: Activity against TLX-5 lymphoma in mice Percent increase in survival time at 80 mg/kg,; assay type: functional
Mus musculus [14] = experiment: Median day of death was measured in mice intracerebrally implanted leukemia L1210 at 25 mg/kg administered intraperitoneally on day 1.; assay type: functional; conditions: route intraperitoneal; in short: as §1
Mus musculus [15] = experiment: Percent increase in life span was measured in mice intracerebrally implanted leukemia L1210 at 25 mg/kg administered intraperitoneally on day 1 only.; assay type: functional; conditions: L1210, ip, 24 h, route intraperitoneal; in short: as §1
Mus musculus [16] = experiment: Activity against TLX-5 lymphoma in mice Percent increase in survival time at 20 mg/kg,; assay type: functional
Mus musculus [17] = experiment: Median day of death was measured in mice intracerebrally implanted leukemia L1210 at 35 mg/kg administered intraperitoneally on day 1.; assay type: functional; conditions: route intraperitoneal; in short: as §1
Mus musculus [18] = experiment: survivors / total number of mice intracerebrally implanted leukemia L1210 at 30 mg/kg administered intraperitoneally on day 1 only. 4-5 day; 1/9; assay type: functional; conditions: route intraperitoneal; in short: as §1
Mus musculus [19] = experiment: survivors / total number of mice intracerebrally implanted leukemia L1210 at 40 mg/kg administered intraperitoneally on day 1 only. 4-5 day; 10/10; assay type: functional; conditions: route intraperitoneal; in short: as §1
Mus musculus [20] = experiment: survivors / total number of mice intracerebrally implanted leukemia L1210 at 50 mg/kg administered intraperitoneally on day 1 only. 4-5 day; 8/10; assay type: functional; conditions: route intraperitoneal; in short: as §1
Mus musculus [21] = experiment: survivors / total number of mice intracerebrally implanted leukemia L1210 at 50 mg/kg administered intraperitoneally on day 1 only. 4-5 day; 8/9; assay type: functional; conditions: route intraperitoneal; in short: as §1
Mus musculus [22] = experiment: Percent increase in life span was measured in mice intracerebrally implanted leukemia L1210 at 40 mg/kg administered intraperitoneally on day 1 only.; assay type: functional; conditions: L1210, ip, 24 h, route intraperitoneal; in short: as §1
Mus musculus [23] = experiment: survivors / total number of mice intracerebrally implanted leukemia L1210 at 60 mg/kg administered intraperitoneally on day 1 only. 4-5 day; 9/10; assay type: functional; conditions: route intraperitoneal; in short: as §1
Mus musculus [24] = experiment: Median day of death was measured in mice intracerebrally implanted leukemia L1210 at 60 mg/kg administered intraperitoneally on day 1.; assay type: functional; conditions: route intraperitoneal; in short: as §1
Mus musculus [25] = experiment: survivors / total number of mice intracerebrally implanted leukemia L1210 at 80 mg/kg administered intraperitoneally on day 1 only. 4-5 day; 3/8; assay type: functional; conditions: route intraperitoneal; in short: as §1
Mus musculus [26] = experiment: survivors / total number of mice intracerebrally implanted leukemia L1210 at 60 mg/kg administered intraperitoneally on day 1 only. 4-5 day; 8/10; assay type: functional; conditions: route intraperitoneal; in short: as §1
Mus musculus [27] = experiment: (§2) Percent increase in life span was measured in mice intracerebrally implanted leukemia L1210 at 80 mg/kg administered intraperitoneally on day 1 only.; assay type: functional; conditions: L1210, ip, 24 h, route intraperitoneal; in short: as §1
Mus musculus [28] = experiment: survivors / total number of mice intracerebrally implanted leukemia L1210 at 30 mg/kg administered intraperitoneally on day 1 only. 4-5 day; 8/10; assay type: functional; conditions: route intraperitoneal; in short: as §1
Mus musculus [29] = experiment: Median day of death was measured in mice intracerebrally implanted leukemia L1210 at 40 mg/kg administered intraperitoneally on day 1.; assay type: functional; conditions: route intraperitoneal; in short: as §1
Mus musculus [30] = experiment: Median day of death was measured in mice intracerebrally implanted leukemia L1210 at 80 mg/kg administered intraperitoneally on day 1.; assay type: functional; conditions: route intraperitoneal; in short: as §1
Mus musculus [31] = experiment: Percent increase in life span was measured in mice intracerebrally implanted leukemia L1210 at 60 mg/kg administered intraperitoneally on day 1 only.; assay type: functional; conditions: route intraperitoneal; in short: as §1
Mus musculus [32] = experiment: as §2; assay type: functional; conditions: L1210, ip, 24 h, route intraperitoneal; in short: as §1; remark: listed apart in the source
Mus musculus [33] = experiment: Percent increase in life span was measured in mice intracerebrally implanted leukemia L1210 at 50 mg/kg administered intraperitoneally on day 1 only.; assay type: functional; conditions: L1210, ip, 24 h, route intraperitoneal; in short: as §1
Mus musculus [34] = experiment: survivors / total number of mice intracerebrally implanted leukemia L1210 at 40 mg/kg administered intraperitoneally on day 1 only. 4-5 day; 8/9; assay type: functional; conditions: route intraperitoneal; in short: as §1

Which Increase (Mus musculus [1]) does the source give for `O=NN(CCCl)C(=O)NC1C(F)(F)C(F)(F)C(F)(F)C(F)(F)C1(F)F` here?
Its Increase is 11.6%.

And the ILS at 35 mg/kg (Mus musculus [2])?
The ILS at 35 mg/kg was -13%.

And the “Median day of death” value (Mus musculus [3])?
Its value is 8.

And the “Median day of death” value (Mus musculus [4])?
Its value is 8.

What about the ILS at 10 mg/kg (Mus musculus [5]) of the same molecule?
The ILS at 10 mg/kg was 0%.

What about the Increase (Mus musculus [6]) of the same molecule?
The Increase was 4.2%.

And the Increase (Mus musculus [7])?
The Increase was -57.5%.

And the Increase (Mus musculus [8])?
The Increase was 6.3%.

And the “Median day of death” value (Mus musculus [9])?
Its value is 8.

And the ILS at 15 mg/kg (Mus musculus [10])?
Its ILS at 15 mg/kg is 0%.

And the ILS at 30 mg/kg (Mus musculus [11])?
The ILS at 30 mg/kg was 0%.

And the ILS (Mus musculus [12])?
Its ILS is “Toxic”.

What about the Increase (Mus musculus [13]) of the same molecule?
The Increase was -38.3%.

And the “Median day of death” value (Mus musculus [14])?
Its value is 8.

What about the ILS at 25 mg/kg (Mus musculus [15]) of the same molecule?
Its ILS at 25 mg/kg is 0%.

What about the Increase (Mus musculus [16]) of the same molecule?
Its Increase is -2.2%.

What about the “Median day of death” value (Mus musculus [17]) of the same molecule?
Its value is 7.

What does the source list for `O=NN(CCCl)C(=O)NC1CCCCC1` [LOMUSTINE]?
Increase (Mus musculus [1]): 189.3%; No. of survivors (Mus musculus [18]): 1; No. of survivors (Mus musculus [19]): 10; No. of survivors (Mus musculus [20]): 8; No. of survivors (Mus musculus [21]): 8; Median day of death (Mus musculus [4]; 30 mg/kg): 37.5 and 15; Increase (Mus musculus [6]): 21.2%; Increase (Mus musculus [7]): -36.2%; ILS at 40 mg/kg (Mus musculus [22]): 257%; No. of survivors (Mus musculus [23]): 9; Increase (Mus musculus [8]): 53.1%; Median day of death (Mus musculus [24]): 26.5 and 20; No. of survivors (Mus musculus [25]): 3; No. of survivors (Mus musculus [26]): 8; ILS at 80 mg/kg (Mus musculus [27]): 42%; Increase (Mus musculus [13]): -25.6%; No. of survivors (Mus musculus [28]): 8; Median day of death (Mus musculus [29]): 25; Increase (Mus musculus [16]): 95.9%; Median day of death (Mus musculus [30]): 16.5 and 10; ILS (Mus musculus [31]): 278% and 185%; ILS at 80 mg/kg (Mus musculus [32]): 135%; ILS at 50 mg/kg (Mus musculus [33]): 350%; No. of survivors (Mus musculus [34]): 8

From ChEMBL document CHEMBL1121559, “Fluorinated analogues of 1-(2-chloroethyl)-3-cyclohexyl-1-nitrosourea: an attempt to control metabolism” (1980)
